Broadly, the MIC is the smallest concentration in the dilution series that meets the test's criterion for growth inhibition. What is called MTD is the highest dose tested that stayed within the study's limit of toxicity. High values mean better tolerability, low ones poorer tolerability.

Values after ≈ are worked out from the molar mass of the structure shown.

The source of these data is ChEMBL document CHEMBL1125291, “New 8-(trifluoromethyl)-substituted quinolones. The benefits of the 8-fluoro group with reduced phototoxic risk” (1992).

One experiment is filed under the species Mus musculus. Put plainly: Dose which has no effect to induce phototoxic reaction in 50% of mice by probit method.
Settings: not given
Type of experiment: functional.
`NC1CCN(c2cc3c(cc2F)c(=O)c(C(=O)O)cn3C2CC2)C1` (centres undefined) yielded a No effect dose of 300 mg/kg.

The next experiment concerns Pseudomonas aeruginosa. Put plainly: Minimum inhibitory concentration (MIC) against gram negative bacteria Pseudomonas aeruginosa UI-18. The experiment is classed as functional. The settings on record: Pseudomonas aeruginosa; read-out: MIC. An outline of the steps: (§1)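 MICs were determined by standard broth microtitration against 11 Gram-positive and Gram-negative organisms, in µg/mL. Values come from duplicate or triplicate experiments and are accurate to ±50%.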
Turning to `NC1CCN(c2cc3c(cc2F)c(=O)c(C(=O)O)cn3C2CC2)C1` (centres undefined), the minimum inhibitory concentration (MIC) was 0.1 µg/mL (≈ 0.302 µM).

For another experiment, the system named is Klebsiella pneumoniae. Put plainly: Minimum inhibitory concentration (MIC) against gram negative bacteria Klebsiella pneumoniae MGH-2. The experiment is classed as functional. To be noted: Klebsiella pneumoniae; read-out: MIC. An outline of the steps: as §1
For `NC1CCN(c2cc3c(cc2F)c(=O)c(C(=O)O)cn3C2CC2)C1` (centres undefined), the MIC was determined as 0.05 µg/mL (≈ 0.151 µM).

The species entered for a further experiment is Mus musculus. The experiment can be described thus: Number of mice which show positive phototoxic reaction in 5 mice. Type of experiment: functional.
Settings: not given
In the case of `NC1CCN(c2cc3c(cc2F)c(=O)c(C(=O)O)cn3C2CC2)C1` (centres undefined), the “No. of pos rxns” value came out at 0.

The subject of another experiment is Streptococcus pyogenes. The experiment can be described thus: Minimum inhibitory concentration (MIC) against gram positive bacteria Streptococcus pyogenes C-203. Type of experiment: functional. The settings on record: Streptococcus pyogenes; read-out: MIC. The method in brief:
as §1
In the case of `NC1CCN(c2cc3c(cc2F)c(=O)c(C(=O)O)cn3C2CC2)C1` (centres undefined), the minimum inhibitory concentration (MIC) is 0.1 µg/mL (≈ 0.302 µM).

Another experiment deals with Pseudomonas aeruginosa. The experiment can be described thus: In vivo efficacy (s.c.) against Pseudomonas aeruginosa in mouse protection test. The settings on record: Pseudomonas aeruginosa, sc; read-out: PD50. Type of experiment: functional. The method in brief:
(§2)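 Acute lethal systemic infections in female Charles River CD-1 mice. A single dose was given at challenge, orally by gavage or by subcutaneous injection. PD50 (median protective dose, mg/kg) was determined.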
Consider `NC1CCN(c2cc3c(cc2F)c(=O)c(C(=O)O)cn3C2CC2)C1` (centres undefined), for which the ED50 stood at 5.4 mg/kg.

For the next experiment, the species on record is Mus musculus. The experiment can be described thus: Days of the first positive reaction in […] mice. Type of experiment: functional.
Settings: not given
The method in brief:
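Phototoxic skin reaction test in depilated female CD-1 mice. A single oral dose (gavage) or subcutaneous dose was given, followed 1 h later by 3 h of UVA exposure (320–400 nm). The regimen was repeated for up to 4 consecutive days, with initial doses of 30, 100 and 300 mg/kg. PTD50 was derived by the probit method. The first day of positive reaction and the no-effect dose were taken from the raw data.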
As to `NC1CCN(c2cc3c(cc2F)c(=O)c(C(=O)O)cn3C2CC2)C1` (centres undefined), the “Day of first positve reaction” value was found to be 0.

The subject of a further experiment is Escherichia coli. Put plainly: In vivo efficacy in mouse protection test in Escherichia coli Vogel administered by subcutaneous injection. The settings on record: Escherichia coli, sc; read-out: PD50. Type of experiment: functional. An outline of the steps: as §2
Take `NC1CCN(c2cc3c(cc2F)c(=O)c(C(=O)O)cn3C2CC2)C1` (centres undefined): the ED50 came out at 0.5 mg/kg.

A further experiment concerns Escherichia coli. The experiment can be described thus: In vivo efficacy in mouse protection test in Escherichia coli Vogel dose administered orally by gavage. Type of experiment: functional. The settings on record: Escherichia coli, po; read-out: PD50. The method in brief:
as §2
For `NC1CCN(c2cc3c(cc2F)c(=O)c(C(=O)O)cn3C2CC2)C1` (centres undefined), the ED50 was found to be 3.4 mg/kg.

A further experiment concerns Escherichia coli. The experiment can be described thus: Minimum inhibitory concentration (MIC) against gram negative bacteria Escherichia coli Vogel. To be noted: Escherichia coli; read-out: MIC. Type of experiment: functional. The method in brief:
as §1
For the compound `NC1CCN(c2cc3c(cc2F)c(=O)c(C(=O)O)cn3C2CC2)C1` (centres undefined), the MIC stood at 0.05 µg/mL (≈ 0.151 µM).

The test system of the next experiment is Streptococcus pneumoniae. The experiment can be described thus: In vivo efficacy (orally) against Streptococcus pneumoniae SV-1 in mouse protection test. Type of experiment: functional. To be noted: Streptococcus pneumoniae, po; read-out: PD50. An outline of the steps: as §2
On to `NC1CCN(c2cc3c(cc2F)c(=O)c(C(=O)O)cn3C2CC2)C1` (centres undefined), for which the ED50 was over 100 mg/kg.

In another experiment the test system is Staphylococcus aureus. Put plainly: Minimum inhibitory concentration (MIC) against gram positive bacteria Staphylococcus aureus UC-76. Type of experiment: functional. The settings on record: Staphylococcus aureus; read-out: MIC. The method in brief: as §1
Consider `NC1CCN(c2cc3c(cc2F)c(=O)c(C(=O)O)cn3C2CC2)C1` (centres undefined), for which the MIC was 0.025 µg/mL (≈ 0.0754 µM).

Test system in another experiment: not listed separately
The experiment can be described thus: Minimum inhibitory concentration (MIC) against gram negative bacteria Prot. rettgeri M-1771. Type of experiment: functional, Providencia rettgeri. The settings on record: Providencia rettgeri; read-out: MIC. The method in brief:
as §1
As to `NC1CCN(c2cc3c(cc2F)c(=O)c(C(=O)O)cn3C2CC2)C1` (centres undefined), the minimal inhibitory concentration (MIC) is 0.1 µg/mL (≈ 0.302 µM).

A further experiment has as its system Mus musculus. Put plainly: Maximum tolerance dose was measured for phototoxic skin reaction by po administration. Type of experiment: functional.
Settings: not given
`NC1CCN(c2cc3c(cc2F)c(=O)c(C(=O)O)cn3C2CC2)C1` (centres undefined) showed a maximal tolerated dose (MTD) of 300 mg/kg.

In the next experiment the test system is Pseudomonas aeruginosa. The experiment can be described thus: In vivo efficacy (orally) against Pseudomonas aeruginosa in mouse protection test. Type of experiment: functional. The settings on record: Pseudomonas aeruginosa, po; read-out: PD50. An outline of the steps: as §2
Turning to `NC1CCN(c2cc3c(cc2F)c(=O)c(C(=O)O)cn3C2CC2)C1` (centres undefined), the ED50 came to 49 mg/kg.

The subject of a further experiment is Enterococcus faecalis. Put plainly: Minimum inhibitory concentration (MIC) against gram positive bacteria Streptococcus faecalis MGH-2. Type of experiment: functional. To be noted: Enterococcus faecalis; read-out: MIC. An outline of the steps: as §1
`NC1CCN(c2cc3c(cc2F)c(=O)c(C(=O)O)cn3C2CC2)C1` (centres undefined): the minimum inhibitory concentration (MIC) was 0.1 µg/mL (≈ 0.302 µM).

A further experiment deals with Staphylococcus aureus. The experiment can be described thus: Minimum inhibitory concentration (MIC) against gram positive bacteria Staphylococcus aureus H-228. The experiment is classed as functional. To be noted: Staphylococcus aureus; read-out: MIC. An outline of the steps: as §1
Take `NC1CCN(c2cc3c(cc2F)c(=O)c(C(=O)O)cn3C2CC2)C1` (centres undefined): the MIC was 0.1 µg/mL (≈ 0.302 µM).

A further experiment has as its system Streptococcus pyogenes. Put plainly: In vivo efficacy (orally) against Streptococcus pyogenes C-203 in mouse protection test. The experiment is classed as functional. To be noted: Streptococcus pyogenes, po; read-out: PD50. An outline of the steps: as §2
`NC1CCN(c2cc3c(cc2F)c(=O)c(C(=O)O)cn3C2CC2)C1` (centres undefined): the ED50 amounted to 97 mg/kg.

A further experiment has as its system Streptococcus pneumoniae. Put plainly: In vivo efficacy (s.c.) against Streptococcus pneumoniae SV-1 in mouse protection test. To be noted: Streptococcus pneumoniae, sc; read-out: PD50. Type of experiment: functional. An outline of the steps:
as §2
On to `NC1CCN(c2cc3c(cc2F)c(=O)c(C(=O)O)cn3C2CC2)C1` (centres undefined), for which the ED50 came out at 23 mg/kg.

Another experiment has as its system Streptococcus pyogenes. The experiment can be described thus: In vivo efficacy (s.c.) against Streptococcus pyogenes C-203 in mouse protection test. The experiment is classed as functional. To be noted: Streptococcus pyogenes, sc; read-out: PD50. An outline of the steps:
as §2
As to `NC1CCN(c2cc3c(cc2F)c(=O)c(C(=O)O)cn3C2CC2)C1` (centres undefined), the ED50 stood at 11 mg/kg.

Another experiment is filed under the species Mus musculus. Put plainly: Dose required to induce phototoxic reaction in 50% of mice by probit method at different dosage forms. Type of experiment: functional.
Settings: not given
`NC1CCN(c2cc3c(cc2F)c(=O)c(C(=O)O)cn3C2CC2)C1` (centres undefined) displayed a PTD50 of over 300 mg/kg.

Another experiment has as its system Enterobacter cloacae. Put plainly: Minimum inhibitory concentration (MIC) against gram negative bacteria Enterobacter cloacae MA-2646. Type of experiment: functional.
Settings: not given
As to `NC1CCN(c2cc3c(cc2F)c(=O)c(C(=O)O)cn3C2CC2)C1` (centres undefined), the minimum inhibitory concentration (MIC) is 0.025 µg/mL (≈ 0.0754 µM).

The test system of another experiment is Escherichia coli. Put plainly: Minimum inhibitory concentration (MIC) against gram negative bacteria Escherichia coli H-560. The settings on record: Escherichia coli; read-out: MIC. The experiment is classed as functional. The method in brief:
as §1
In the case of `NC1CCN(c2cc3c(cc2F)c(=O)c(C(=O)O)cn3C2CC2)C1` (centres undefined), the MIC came out at 0.006 µg/mL (≈ 0.0181 µM).

A further experiment has as its system Streptococcus pneumoniae. The experiment can be described thus: Minimum inhibitory concentration (MIC) against gram positive bacteria Streptococcus pneumoniae SV-1. The experiment is classed as functional. To be noted: Streptococcus pneumoniae; read-out: MIC. An outline of the steps:
as §1
On to `NC1CCN(c2cc3c(cc2F)c(=O)c(C(=O)O)cn3C2CC2)C1` (centres undefined), for which the minimum inhibitory concentration (MIC) was found to be 0.05 µg/mL (≈ 0.151 µM).
